# Results collected from several papers.
# Organism: Mycobacterium tuberculosis
# Read-out: microbial growth
SMILES,assay,test system,conditions,MIC
CC1CCC2(CC1)SCC(=O)N2NC(=O)c1[nH]c2ccc(Cl)cc2c1-c1ccccc1 (centres unmarked),,ATCC27294 H37RV,,31 µM
O=C(Nc1ccc2c(c1)OC(F)(F)O2)Nc1ccc(Cl)c(C(F)(F)F)c1,,H37RV,,2 µM
O=[N+]([O-])c1ccc(/C(O)=C/C(=S)S)cc1,,H37RA,,7.8 µg/mL
COc1nc2ccc(Br)cc2cc1[C@@H](c1ccccc1)[C@@](O)(CCN(C)C)c1cccc2ccccc12,,,,0.06 µg/mL
NC(=O)c1cnccn1,resazurin,H37RV,,3.12 µg/mL
CCOC(=O)c1cc(-c2cccc(NC(=O)Nc3ccc(Cl)c(Cl)c3)c2)on1,,ATCC27294 H37RV,7 days,1 µg/mL
CC(C)(C)C1CCC2(CC1)SCC(=O)N2NC(=O)c1[nH]c2ccc(Cl)cc2c1-c1ccccc1 (centres unmarked),,ATCC27294 H37RV,,16 µM
COC(=O)c1cc(-c2cccc(NC(=O)Nc3ccc(Cl)cc3Cl)c2)on1,,ATCC27294 H37RV,7 days,0.5 µg/mL
C[C@@H]1CN(CC2CCCCC2)C[C@H](C)N1c1nc(=O)c2cc(C(F)(F)F)cc(C#N)c2s1,resazurin,H37RV,,> 2 µM
COC(=O)c1cc(-c2cccc(NC(=S)Nc3ccc(OC)cc3)c2)on1,,ATCC27294 H37RV,7 days,2 µg/mL
C[C@H]1COc2c(N3CCN(C)CC3)c(F)cc3c(=O)c(C(=O)O)cn1c23,resazurin,H37RA,14 days,0.12 µg/mL
Cc1cn2c(C(=O)NCc3ccc(S(F)(F)(F)(F)F)cc3)c(C)nc2s1,resazurin,H37RV,,0.078 µM
COC(=O)c1cc(-c2cccc(NC(=O)Nc3ccccc3F)c2)on1,,ATCC27294 H37RV,7 days,2 µg/mL
Cc1ccc(C)n1-c1ccc(-c2nnc(-c3ccccc3Cl)[nH]2)cc1,broth dilution,H37RV,21 days,8 µg/mL
Cc1c(Cc2ccc(Cl)c(Cl)c2)c(=O)n2c([nH]c3ccccc32)c1C#N,broth dilution,H37RV,,0.5 µg/mL
NNC(=O)c1ccncc1,,H37RV,5 days,0.3 µM
O=C(C1CCCN(S(=O)(=O)c2ccccc2[N+](=O)[O-])C1)N1CCN(C(c2ccc(F)cc2)c2ccc(F)cc2)CC1 (centres unmarked),,ATCC27294 H37RV,,> 25 µg/mL
COC(=O)c1cc(-c2cccc(NC(=O)Nc3ccc(Cl)cc3)c2)on1,,ATCC27294 H37RV,7 days,2 µg/mL
Nc1ncnc2c1ncn2[C@@H]1O[C@H](COS(N)(=O)=O)[C@@H](O)[C@H]1O,,H37RV,,0.16 µg/mL
COc1nc2ccc(Br)cc2cc1[C@@H](c1ccccc1)[C@@](O)(CCN(C)C)c1cccc2ccccc12,resazurin,H37RV,14 days,0.51 µM
